Assays:
[1] = biological target: T1, Amine oxidase [flavin-containing] A (Homo sapiens, UniProt P21397); test: Inhibition of human recombinant MAO-A at 0.01 uM using tyramine as substrate preincubated with enzyme for 30 mins followed by incubation with substrate for 30 mins by Amplex Red reagent based fluorometric method relative to control; conditions: 0.5 h, time 60 min
T1 sequence (P21397 whole entry): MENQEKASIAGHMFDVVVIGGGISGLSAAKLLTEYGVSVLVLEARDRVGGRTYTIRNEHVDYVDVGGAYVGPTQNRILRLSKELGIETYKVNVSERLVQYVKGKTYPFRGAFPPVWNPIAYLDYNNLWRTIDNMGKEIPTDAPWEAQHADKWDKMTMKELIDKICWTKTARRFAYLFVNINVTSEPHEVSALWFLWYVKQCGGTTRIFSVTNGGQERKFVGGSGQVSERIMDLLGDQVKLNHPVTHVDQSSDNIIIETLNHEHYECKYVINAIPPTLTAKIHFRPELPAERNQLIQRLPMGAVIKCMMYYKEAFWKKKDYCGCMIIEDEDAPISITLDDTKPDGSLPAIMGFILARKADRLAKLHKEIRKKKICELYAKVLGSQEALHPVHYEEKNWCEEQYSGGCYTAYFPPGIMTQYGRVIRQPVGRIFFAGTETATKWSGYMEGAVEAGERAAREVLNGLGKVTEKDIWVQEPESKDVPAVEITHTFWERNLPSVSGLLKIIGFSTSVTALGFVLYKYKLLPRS
Method in brief: (§1)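 Recombinant hMAO-A at 0.5 U/mL in phosphate buffer. Inhibitors are dissolved in 2% DMSO and preincubated with enzyme at 37 °C for 30 min. The working solution is then added: horseradish peroxidase, Amplex (Ampliflu) red and tyramine. Fluorescence (Ex/Em 535/587 nm) is read at 5-min intervals over 30 min at 37 °C. Controls use 2% DMSO. Background without enzyme is subtracted. Peroxidase interference is checked with H2O2.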

[2] = biological target: T2, Amine oxidase [flavin-containing] B (Homo sapiens, UniProt P27338); test: Inhibition of human recombinant MAO-B at 1 mM using tyramine as substrate preincubated with enzyme for 30 mins followed by incubation with substrate for 30 mins by Amplex Red reagent based fluorometric method relative to control; conditions: 0.5 h, read-out: INH
T2 sequence (P27338 whole entry): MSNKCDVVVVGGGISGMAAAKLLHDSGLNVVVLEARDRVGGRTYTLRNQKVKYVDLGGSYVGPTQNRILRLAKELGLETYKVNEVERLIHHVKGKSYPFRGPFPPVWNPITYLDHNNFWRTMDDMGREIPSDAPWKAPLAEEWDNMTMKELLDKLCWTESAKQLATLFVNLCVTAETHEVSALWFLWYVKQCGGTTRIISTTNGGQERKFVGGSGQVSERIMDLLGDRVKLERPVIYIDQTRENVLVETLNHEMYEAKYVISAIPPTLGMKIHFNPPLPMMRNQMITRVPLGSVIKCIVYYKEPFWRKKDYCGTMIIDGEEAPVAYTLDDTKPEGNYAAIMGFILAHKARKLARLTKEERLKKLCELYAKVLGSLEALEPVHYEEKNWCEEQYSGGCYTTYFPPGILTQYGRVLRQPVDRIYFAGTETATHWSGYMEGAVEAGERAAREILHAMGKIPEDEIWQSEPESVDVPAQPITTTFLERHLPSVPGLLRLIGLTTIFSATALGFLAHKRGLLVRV

[3] = biological target: T1, Amine oxidase [flavin-containing] A; test: Inhibition of human recombinant MAO-A at 1 uM using tyramine as substrate preincubated with enzyme for 30 mins followed by incubation with substrate for 30 mins by Amplex Red reagent based fluorometric method relative to control; conditions: 0.5 h, time 60 min; method in brief: as §1
[4] = biological target: T2, Amine oxidase [flavin-containing] B; test: Inhibition of human recombinant MAO-B at 100 uM using tyramine as substrate preincubated with enzyme for 30 mins followed by incubation with substrate for 30 mins by Amplex Red reagent based fluorometric method relative to control; conditions: 0.5 h, read-out: INH
[5] = biological target: T1, Amine oxidase [flavin-containing] A; test: Inhibition of human recombinant MAO-A at 0.1 nM using tyramine as substrate preincubated with enzyme for 30 mins followed by incubation with substrate for 30 mins by Amplex Red reagent based fluorometric method relative to control; conditions: 0.5 h, time 60 min; method in brief: as §1
[6] = biological target: T1, Amine oxidase [flavin-containing] A; test: Inhibition of human recombinant MAO-A at 1 nM using tyramine as substrate preincubated with enzyme for 30 mins followed by incubation with substrate for 30 mins by Amplex Red reagent based fluorometric method relative to control; conditions: 0.5 h, time 60 min; method in brief: as §1
[7] = biological target: T1, Amine oxidase [flavin-containing] A; test: Inhibition of human recombinant MAO-A at 10 uM using tyramine as substrate preincubated with enzyme for 30 mins followed by incubation with substrate for 30 mins by Amplex Red reagent based fluorometric method relative to control; conditions: 0.5 h, time 60 min; method in brief: as §1
[8] = biological target: T1, Amine oxidase [flavin-containing] A; test: Inhibition of human recombinant MAO-A at 100 uM using tyramine as substrate preincubated with enzyme for 30 mins followed by incubation with substrate for 30 mins by Amplex Red reagent based fluorometric method relative to control; conditions: 0.5 h, time 60 min; method in brief: as §1
[9] = biological target: T1, Amine oxidase [flavin-containing] A; test: Inhibition of human recombinant MAO-A at 0.01 nM using tyramine as substrate preincubated with enzyme for 30 mins followed by incubation with substrate for 30 mins by Amplex Red reagent based fluorometric method relative to control; conditions: 0.5 h, time 60 min; method in brief: as §1
[10] = biological target: T1, Amine oxidase [flavin-containing] A; test: Inhibition of human recombinant MAO-A at 1 mM using tyramine as substrate preincubated with enzyme for 30 mins followed by incubation with substrate for 30 mins by Amplex Red reagent based fluorometric method relative to control; conditions: 0.5 h, time 60 min; method in brief: as §1
[11] = biological target: T1, Amine oxidase [flavin-containing] A; test: Inhibition of human recombinant MAO-A using tyramine as substrate preincubated with enzyme for 30 mins followed by incubation with substrate for 30 mins by Amplex Red reagent based fluorometric method
Method in brief: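 Recombinant hMAO-A at 0.5 U/mL in phosphate buffer. Inhibitors are dissolved in 2% DMSO and preincubated with enzyme at 37 °C for 30 min. The working solution is then added: horseradish peroxidase, Amplex (Ampliflu) red and tyramine. Controls use 2% DMSO. Background without enzyme is subtracted. Peroxidase interference is checked with H2O2.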

[12] = biological target: T1, Amine oxidase [flavin-containing] A; test: Inhibition of human recombinant MAO-A at 0.1 uM using tyramine as substrate preincubated with enzyme for 30 mins followed by incubation with substrate for 30 mins by Amplex Red reagent based fluorometric method relative to control; conditions: 0.5 h, time 60 min; method in brief: as §1
[13] = biological target: T1, Amine oxidase [flavin-containing] A; test: Inhibition of human recombinant MAO-A assessed as enzyme residual activity using tyramine as substrate at 4XIC50 incubated with enzyme for 15 mins followed by substrate addition by Amplex Red reagent based fluorometric method relative to control; conditions: 0.25 h
Method in brief: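 Recombinant hMAO-A (1 U mL⁻¹) preincubated with inhibitor for 15 min at 37 °C in 0.05 M potassium phosphate, pH 7.4, with 5% sucrose and 1% DMSO. The mixture was dialysed 24 h at 4 °C (12 000 Da cut-off) against 100 mM potassium phosphate, pH 7.4, 5% sucrose, with two buffer changes. Residual activity was then measured in triplicate and reported as mean ± SEM.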

[14] = biological target: T1, Amine oxidase [flavin-containing] A; test: Competitive inhibition of human recombinant MAO-A using tyramine as substrate preincubated with enzyme for 30 mins followed by substrate addition and measured for 30 mins by Lineweaver-burk plot analysis

SMILES | inhibition at 0.01 µM [1] | inhibition at 1000 µM [2] | inhibition at 1 µM [3] | inhibition at 100 µM [4] | inhibition at 0.0001 µM [5] | inhibition at 0.001 µM [6] | inhibition at 10 µM [7] | inhibition at 100 µM [8] | inhibition at 10 pM [9] | inhibition at 1000 µM [10] | IC50 [11] | inhibition at 0.1 µM [12] | Activity [13] | Ki [14]
CC(C)Nc1nnc(SCC(=O)N(Cc2cccc([N+](=O)[O-])c2)c2ccc(F)cc2)s1 | 23.9% | 36% | 46% | 28.5% | 10.8% | 13.6% | 86.1% | 89.1% | 6.87% | 92.5% | 1.07 µM | 43% |  | 
O=C(NCCN1CCOCC1)c1ccc(Cl)cc1 [MOCLOBEMIDE] | 19.6% |  | 35.8% |  | 12.8% | 15.4% | 62.4% | 83.1% | 7.25% | 95.3% |  | 24.5% | 31.253% | 
CCCNc1nnc(SCC(=O)N(Cc2cccc([N+](=O)[O-])c2)c2ccc(F)cc2)s1 | 25.1% | 42.7% | 62.3% | 26.8% | 12% | 20.5% | 78.3% | 91.1% | 8.5% | 95% | 0.241 µM | 45.1% |  | 
C=CCNc1nnc(SCC(=O)N(Cc2cccc([N+](=O)[O-])c2)c2ccc(F)cc2)s1 | 32.7% | 38.1% | 56.5% | 29.2% | 13.5% | 20.5% | 75.2% | 86.4% | 10.2% | 92% | 0.502 µM | 43.2% |  | 
CCCCNc1nnc(SCC(=O)N(Cc2cccc([N+](=O)[O-])c2)c2ccc(F)cc2)s1 | 30% | 40.6% | 47.3% | 34.3% | 11.1% | 19.7% | 76% | 82.3% | 6.94% | 90.5% | 1.17 µM | 33.6% |  | 
COCCNc1nnc(SCC(=O)N(Cc2cccc([N+](=O)[O-])c2)c2ccc(F)cc2)s1 | 34.7% | 38.6% | 72.7% | 25.7% | 20.1% | 26.9% | 80.6% | 91.5% | 13.5% | 94.1% | 0.06 µM | 61.1% | 25.956% | 0.033 µM
CC(C)CNc1nnc(SCC(=O)N(Cc2cccc([N+](=O)[O-])c2)c2ccc(F)cc2)s1 | 25.5% | 36% | 43.2% | 24.2% | 12.6% | 17.3% | 72.6% | 84.3% | 6.36% | 93.5% | 1.79 µM | 31.8% |  | 
CCNc1nnc(SCC(=O)N(Cc2cccc([N+](=O)[O-])c2)c2ccc(F)cc2)s1 | 30.3% | 41.3% | 61.9% | 22.4% | 14.2% | 21% | 74.1% | 89.5% | 10.3% | 93.6% | 0.336 µM | 42.1% |  | 
Cc1ccc(Nc2nnc(SCC(=O)N(Cc3cccc([N+](=O)[O-])c3)c3ccc(F)cc3)s2)cc1 |  | 37.9% |  | 26.5% |  |  |  | 42.7% |  | 87.6% |  |  |  | 
C#CCN(C)CCCOc1ccc(Cl)cc1Cl [CLORGILINE] | 35.3% |  | 79.1% |  | 17% | 21.7% | 88.5% | 92.1% | 11.3% | 96.4% |  | 63.9% | 88.315% | 
O=C(CSc1nnc(Nc2ccccc2)s1)N(Cc1cccc([N+](=O)[O-])c1)c1ccc(F)cc1 |  | 43.1% |  | 20.7% |  |  |  | 41.4% |  | 89.5% |  |  |  | 

From ChEMBL document CHEMBL4699429, “Novel 1,3,4-thiadiazole compounds as potential MAO-A inhibitors - design, synthesis, biological evaluation and molecular modelling” (RSC Med Chem, 2020)
